These results are taken from the array DNA melting data of Ke et al. (doi:10.1101/2024.01.08.574731).

Data set [1] is described as follows: folding enthalpy; higher = less favourable; fluorescence melt of hairpins on a sequencing array, two-state fit. The note with it: sodium 0.088 M. In outline:
(§1)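 Library hairpins on a sequenced MiSeq flow cell carried annealed Cy3 and quencher oligos, and their Cy3 fluorescence was imaged in 50 mM Na-HEPES pH 8.0 with 25 mM NaCl, in 2.5 °C steps up to 60 °C. Signals were normalised to Cy3 before quenching and to control constructs. Melting temperature and folding enthalpy were obtained from bootstrapped two-state fits, combined by inverse-variance weighting across four replicates, and the fitted temperatures were then raised by 9.35 °C to match UV melts.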

Data set [2] is described as follows: melting temperature; fluorescence melt of hairpins on a sequencing array, two-state fit, raised by 9.35 °C to match UV melts. The note with it: sodium 0.088 M. In outline: as §1

In the case of GGTAGCGAAAGCTGTACC ((((((....)))..))), in data set [1], the folding enthalpy is -19.9 kcal/mol. Also, in data set [2], the Tm is 40.7 °C.
On to GGTAGCGAAAGCTTGACC ((((((....)))..))), for which, in data set [1], the folding enthalpy was -13.9 kcal/mol. Also, in data set [2], the Tm stood at 35.7 °C.
Regarding GGTAGGAAACTACC (((((....))))), in data set [1], the folding enthalpy is -26.5 kcal/mol. Besides, the Tm in data set [2] amounted to 48.2 °C.
For GGTAGGCGAAAGCCGACC (((.(((....))).))), the folding enthalpy in data set [1] is -18.6 kcal/mol. Besides, the Tm in data set [2] worked out at 65.4 °C.
With GGTAGGGGAAACCCTATC (.(((((....))))).), in data set [1], the folding enthalpy is -24.4 kcal/mol. Moreover, the Tm in data set [2] came out at 44.3 °C.
On to GGTAGGGGAAACCTTGCC ((.(.((....)).).)), for which the folding enthalpy in data set [1] was -20.2 kcal/mol. Further, the Tm in data set [2] turned out to be 34.7 °C.
The corresponding values for GGTAGGGGAAACTCTGCC ((.((.(....).)).)) are -22.9 kcal/mol and 35.1 °C.
As to GGTAGTCGAAAGACAACC (((.(((....))).))), in data set [1], the folding enthalpy was -25.2 kcal/mol. Moreover, the Tm in data set [2] was determined as 51.3 °C.
The corresponding values for GGTAGTGGAAACACTGTC (..((((....))))..) are -20.9 kcal/mol and 29.2 °C.
The corresponding values for GGTAGTGGAAACATTACC ((((.((....)).)))) are -34.3 kcal/mol and 41.6 °C.
The like results for GGTATCCGAAAGGAAACC (((.(((....))).))) were, in that order, -31.9 kcal/mol and 48.8 °C.
GGTATCGAAAGATCCACC ((((((....)))..))): in data set [1], the folding enthalpy is -14.7 kcal/mol. Moreover, the Tm in data set [2] turned out to be 31.8 °C.
With GGTATCGAAAGATGAACC ((((((....)))..))), in data set [1], the folding enthalpy is -15.4 kcal/mol. For the same sequence, the Tm in data set [2] came out at 27.9 °C.
As to GGTATCGAAAGATGCACC ((((((....)))..))), the folding enthalpy in data set [1] is -16.1 kcal/mol. Also, the Tm in data set [2] came to 33.9 °C.
The corresponding values for GGTATCGAAAGATGGACC ((((((....)))..))) are -15.2 kcal/mol and 28.9 °C.
The corresponding values for GGTATGCGAAAGCAACC (((.(((....)))))) are -14.5 kcal/mol and 47.7 °C.
The corresponding values for GGTATGGGAAACCACACC (((.(((....))).))) are -27 kcal/mol and 38.6 °C.
For GGTATGGGAAACCATATC (.(((((....))))).), the folding enthalpy in data set [1] was -24.1 kcal/mol. Further, the Tm in data set [2] came to 39.7 °C.
The corresponding values for GGTATGGGAAACCATGTC (..((((....))))..) are -13.5 kcal/mol and 27.4 °C.
The corresponding values for GGTATTGAAAAATACC ((((((....)))))) are -38.8 kcal/mol and 49 °C.
The like results for GGTATTGGAAACAATACC (((((((....))))))) were, in that order, -43.7 kcal/mol and 56.9 °C.
In the case of GGTATTGGAAACAATATC (.(((((....))))).), the folding enthalpy in data set [1] was -24.9 kcal/mol. Moreover, in data set [2], the Tm is 37.1 °C.
For GGTCAAGCGAAAGCTACC (((..(((....)))))), in data set [1], the folding enthalpy was -17.8 kcal/mol. In addition, the Tm in data set [2] turned out to be 34.8 °C.
The corresponding values for GGTCAAGGAAACCTGACC (((((.(....).))))) are -30.5 kcal/mol and 46.5 °C.
The like results for GGTCACCGAAAGGTAACC (((.(((....))).))) were, in that order, -27.5 kcal/mol and 48.4 °C.
Turning to GGTCACGAAAGTGAGACC ((((((....)))..))), the folding enthalpy in data set [1] is -15.7 kcal/mol. Also, the Tm in data set [2] came to 45.8 °C.
For GGTCACGAAAGTGGTACC ((((((....)))..))), the folding enthalpy in data set [1] was -14.3 kcal/mol. In addition, in data set [2], the Tm came to 42.7 °C.
For the sequence GGTCACGAAAGTGTCACC ((((((....)))..))), in data set [1], the folding enthalpy is -13.3 kcal/mol. Further, the Tm in data set [2] turned out to be 37.9 °C.
With GGTCACGAAAGTGTGACC ((((((....)))..))), the folding enthalpy in data set [1] is -33.8 kcal/mol. The Tm in data set [2] stood at 56.3 °C.
The corresponding values for GGTCACGGAAACGTGGCC ((.((((....)))).)) are -37.2 kcal/mol and 64.9 °C.
The like results for GGTCAGACGAAAGTCACC (((..(((....)))))) were, in that order, -14.6 kcal/mol and 30.5 °C.
As for GGTCAGCGAAAGCTTACC (((.(((....))).))), in data set [1], the folding enthalpy is -31.8 kcal/mol. In addition, in data set [2], the Tm came to 48.9 °C.
As for GGTCAGGGAAACTTGGCC ((.((.(....).)).)), in data set [1], the folding enthalpy was -26.1 kcal/mol. In addition, the Tm in data set [2] amounted to 38.2 °C.
The corresponding values for GGTCATCGAAAGATACC (((.(((....)))))) are -24.2 kcal/mol and 38.4 °C.
The corresponding values for GGTCATGGAAACACGACC ((((.((....)).)))) are -37.1 kcal/mol and 43 °C.
The corresponding values for GGTCATGGAAACATGGTC (..((((....))))..) are -17.6 kcal/mol and 32.7 °C.
GGTCCAGAAATGGACC ((((((....)))))): the folding enthalpy in data set [1] is -46 kcal/mol. Further, in data set [2], the Tm was 64 °C.
As to GGTCCAGGAAACCGAACC (((.(.(....).).))), the folding enthalpy in data set [1] was -10 kcal/mol. The Tm in data set [2] turned out to be 25.7 °C.
The corresponding values for GGTCCCCGAAAGGGTACC (((.(((....))).))) are -24.1 kcal/mol and 53.3 °C.
The corresponding values for GGTCCCGAAAGGGAAACC ((((((....)))..))) are -15.3 kcal/mol and 43.2 °C.
As for GGTCCCGAAAGGGATACC ((((((....)))..))), in data set [1], the folding enthalpy was -12.9 kcal/mol. For the same sequence, the Tm in data set [2] stood at 41.4 °C.
The like results for GGTCCCGAAAGGGCACC ((((((....))).))) were, in that order, -16.6 kcal/mol and 53.5 °C.
The like results for GGTCCGTCGAAAGACACC (((..(((....)))))) were, in that order, -14.1 kcal/mol and 27.5 °C.
GGTCCTCGAAAGAGACC (((.(((....)))))): in data set [1], the folding enthalpy was -31.3 kcal/mol. Also, the Tm in data set [2] was 48.1 °C.
The corresponding values for GGTCGAGAAATCGACC ((((((....)))))) are -40 kcal/mol and 66.2 °C.
The like results for GGTCGAGGAAACCCGACC (((((.(....).))))) were, in that order, -49.6 kcal/mol and 54.1 °C.
Regarding GGTCGAGGAAACTCGGCC ((.((((....)))).)), the folding enthalpy in data set [1] is -53.9 kcal/mol. Moreover, the Tm in data set [2] is 59.5 °C.
As to GGTCGCACGAAAGTGACC (((..(((....)))))), in data set [1], the folding enthalpy is -18.1 kcal/mol. Besides, the Tm in data set [2] was 49.6 °C.
As for GGTCGCGAAAGCGGTACC ((((((....)))..))), the folding enthalpy in data set [1] is -14.5 kcal/mol. For the same sequence, the Tm in data set [2] worked out at 46.5 °C.
As for GGTCGCGGAAACGTGGCC ((.(.((....)).).)), the folding enthalpy in data set [1] is -48.9 kcal/mol. Moreover, the Tm in data set [2] was found to be 53.5 °C.
As for GGTCGGAAACGACC (((((....))))), the folding enthalpy in data set [1] was -32.3 kcal/mol. In data set [2], the Tm turned out to be 68 °C.
As to GGTCGGGGAAACCTGACC ((((.((....)).)))), the folding enthalpy in data set [1] was -37.5 kcal/mol. Moreover, the Tm in data set [2] is 57.2 °C.
In the case of GGTCGTGGAAACACGATC (.(((((....))))).), in data set [1], the folding enthalpy was -38 kcal/mol. Further, the Tm in data set [2] came to 54 °C.
The like results for GGTCGTGGAAACGTGACC ((((..(....)..)))) were, in that order, -20.4 kcal/mol and 46.5 °C.
The like results for GGTCTAACGAAAGTTACC (((..(((....)))))) were, in that order, -10.2 kcal/mol and 25.5 °C.
The corresponding values for GGTCTACCGAAAGGTACC (((..(((....)))))) are -11 kcal/mol and 29.1 °C.
As to GGTCTACGAAAGTAACC (((.(((....)))))), the folding enthalpy in data set [1] was -24 kcal/mol. The Tm in data set [2] came out at 34.3 °C.
In the case of GGTCTAGGAAACTAGATC (.(((((....))))).), in data set [1], the folding enthalpy is -29.8 kcal/mol. For the same sequence, the Tm in data set [2] is 40.3 °C.
The like results for GGTCTAGGAAACTAGGCC ((.((((....)))).)) were, in that order, -46.1 kcal/mol and 51.1 °C.
With GGTCTAGGAAACTGGACC ((((.((....)).)))), the folding enthalpy in data set [1] was -41.6 kcal/mol. The Tm in data set [2] was found to be 51 °C.
As to GGTCTATCGAAAGATACC (((..(((....)))))), the folding enthalpy in data set [1] is -10.3 kcal/mol. In addition, in data set [2], the Tm came out at 25.8 °C.
The corresponding values for GGTCTCCGAAAGGAAACC (((.(((....))).))) are -29.2 kcal/mol and 45.5 °C.
The corresponding values for GGTCTCCGAAAGGAACC (((.(((....)))))) are -22.4 kcal/mol and 45.2 °C.
The like results for GGTCTCGAAAGAGATACC ((((((....)))..))) were, in that order, -15.2 kcal/mol and 38.7 °C.
As to GGTCTCGAAAGAGGTACC ((((((....)))..))), in data set [1], the folding enthalpy is -19.9 kcal/mol. In data set [2], the Tm was determined as 35 °C.
The like results for GGTCTCGAAAGAGTCACC ((((((....)))..))) were, in that order, -14.6 kcal/mol and 31.3 °C.
The like results for GGTCTCGGAAACGAGGCC ((.((((....)))).)) were, in that order, -39.3 kcal/mol and 62.2 °C.
Turning to GGTCTCTCGAAAGAGACC (((..(((....)))))), in data set [1], the folding enthalpy was -35.3 kcal/mol. The Tm in data set [2] was determined as 60.5 °C.
The like results for GGTCTGCGAAAGCAACC (((.(((....)))))) were, in that order, -18.8 kcal/mol and 44.6 °C.
The corresponding values for GGTCTGCGAAAGCACACC (((.(((....))).))) are -20.9 kcal/mol and 42.1 °C.
In the case of GGTCTGCGAAAGCATACC (((.(((....))).))), the folding enthalpy in data set [1] was -22.1 kcal/mol. Further, the Tm in data set [2] came to 49.4 °C.
The corresponding values for GGTCTTCGAAAGAAAACC (((.(((....))).))) are -25.7 kcal/mol and 35.2 °C.
As for GGTCTTGCGAAAGCAACC (((..(((....)))))), the folding enthalpy in data set [1] is -8.24 kcal/mol. The Tm in data set [2] worked out at 28.8 °C.
